One block for each compound: values may come before it. The source made the active and inactive calls. No cut-off for these calls is given here.
Assays:
MCF7 [1] = assay: Cytotoxicity against human MCF-7 cells assessed as cell growth inhibition after 72 hrs by MTT assay; format: functional
Method in brief: (§1)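 Compounds predissolved in DMSO, tested in a five-dose series from 0.01 to 100 µM for 72 h, then read by MTT. Percent viability inhibition is taken against control, and GI50 is fitted by nonlinear regression.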

[2] = target: T1, DNA topoisomerase 1 (Homo sapiens) (UniProt P11387); assay: Inhibition of recombinant TOP1 (unknown origin) at 1 uM using 3'-[32P]-labeled 117 bp DNA oligonucleotides as substrate incubated for 20 mins by PAGE analysis relative to CPT
T1 sequence (whole entry): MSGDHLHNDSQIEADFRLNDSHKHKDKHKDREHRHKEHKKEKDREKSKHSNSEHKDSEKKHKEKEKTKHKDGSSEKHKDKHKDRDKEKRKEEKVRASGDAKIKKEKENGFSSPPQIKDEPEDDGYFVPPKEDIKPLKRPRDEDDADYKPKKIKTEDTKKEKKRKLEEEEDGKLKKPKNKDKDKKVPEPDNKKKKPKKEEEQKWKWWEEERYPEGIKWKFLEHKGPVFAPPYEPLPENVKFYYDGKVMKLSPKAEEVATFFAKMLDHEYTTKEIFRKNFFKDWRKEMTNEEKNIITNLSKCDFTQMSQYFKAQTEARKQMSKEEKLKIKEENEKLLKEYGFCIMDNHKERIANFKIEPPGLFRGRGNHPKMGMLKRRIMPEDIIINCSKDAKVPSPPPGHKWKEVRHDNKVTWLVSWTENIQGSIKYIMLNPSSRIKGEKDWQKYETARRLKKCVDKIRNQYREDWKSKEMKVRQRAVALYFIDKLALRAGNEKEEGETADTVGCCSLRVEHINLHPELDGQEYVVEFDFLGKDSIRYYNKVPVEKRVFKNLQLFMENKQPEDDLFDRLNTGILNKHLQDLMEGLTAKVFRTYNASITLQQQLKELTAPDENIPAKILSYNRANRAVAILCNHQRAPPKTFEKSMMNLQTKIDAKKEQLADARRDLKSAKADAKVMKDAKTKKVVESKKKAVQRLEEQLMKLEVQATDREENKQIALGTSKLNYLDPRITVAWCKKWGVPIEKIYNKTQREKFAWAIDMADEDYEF
Method in brief: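 3'-[32P]-labeled 117 bp oligonucleotide (~2 nM) with recombinant TOP1 and compound, 25 °C, 20 min. Buffer: 10 mM Tris-HCl pH 7.5, 50 mM KCl, 5 mM MgCl2, 0.1 mM EDTA, BSA. Stopped with 0.5% SDS and run on 20% denaturing PAGE with phosphorimaging.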

[3] = target: Tyrosyl-DNA phosphodiesterase 1 (Homo sapiens, UniProt Q9NUW8); assay: Inhibition of TDP1 (unknown origin) using 5'-FAM-AGGATCTAAAAGACTT-BHQ-3' as substrate at 100 uM measured after 30 mins by fluorescence assay relative to control
Chain of Tyrosyl-DNA phosphodiesterase 1 (Q9NUW8 whole entry): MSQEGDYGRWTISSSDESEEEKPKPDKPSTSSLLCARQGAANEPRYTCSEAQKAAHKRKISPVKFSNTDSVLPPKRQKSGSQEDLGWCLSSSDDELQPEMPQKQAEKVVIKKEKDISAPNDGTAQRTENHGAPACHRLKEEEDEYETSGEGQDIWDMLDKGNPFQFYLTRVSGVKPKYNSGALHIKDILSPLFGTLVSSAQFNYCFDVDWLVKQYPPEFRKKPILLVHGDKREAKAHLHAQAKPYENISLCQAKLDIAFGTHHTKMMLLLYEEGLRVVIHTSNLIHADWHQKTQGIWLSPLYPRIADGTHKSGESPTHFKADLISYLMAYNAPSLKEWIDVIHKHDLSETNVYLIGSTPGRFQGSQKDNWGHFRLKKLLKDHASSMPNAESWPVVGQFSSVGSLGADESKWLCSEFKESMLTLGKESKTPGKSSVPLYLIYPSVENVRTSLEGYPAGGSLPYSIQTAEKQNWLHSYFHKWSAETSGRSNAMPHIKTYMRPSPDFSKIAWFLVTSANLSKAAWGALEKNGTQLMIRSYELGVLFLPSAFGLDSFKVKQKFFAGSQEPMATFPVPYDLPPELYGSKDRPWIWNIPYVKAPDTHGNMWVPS

DU-145 = assay: Cytotoxicity against human DU145 cells assessed as cell growth inhibition after 72 hrs by MTT assay; format: functional; method in brief: as §1
HCT-116 = assay: Cytotoxicity against human HCT-116 cells assessed as cell growth inhibition after 72 hrs by MTT assay; format: functional
Method in brief: (§2)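 Cells kept in RPMI 1640 or DMEM with 10% FBS at 37 °C, 5% CO2. Compounds predissolved in DMSO, tested in a five-dose series from 0.01 to 100 µM for 72 h, then read by MTT. Percent viability inhibition is taken against control, and GI50 is fitted by nonlinear regression.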

A549 = assay: Cytotoxicity against human A549 cells assessed as cell growth inhibition after 72 hrs by MTT assay; format: functional; method in brief: as §2
MCF7 [4] = assay: Cytotoxicity against human MCF-7/TDP1 cells assessed as cell growth inhibition after 72 hrs by MTT assay; format: functional
Method in brief: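 MCF-7/TDP1 is a TDP1-overexpressing line made by transfecting parental MCF-7, grown in RPMI 1640 or DMEM with 10% FBS at 37 °C, 5% CO2. DMSO-dissolved compounds tested at five doses from 0.01 to 100 µM, read by MTT. GI50 (mean ± SD, at least three repeats) fitted by nonlinear regression against control.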

[5] = Resistance index,ratio of GI50 for growth inhibition of human MCF-7/TDP1 cells to GI50 for growth inhibition of human MCF-7 cells; format: functional
Method in brief: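 Resistance index is the MTT GI50 in TDP1-overexpressing MCF-7/TDP1 (transfected MCF-7) divided by the GI50 in parental MCF-7. GI50 values are mean ± SD of at least three experiments.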

inhibition [2]: inactive | inhibition [3]: 0%
Compound: COc1cc2c(cc1OC(C)C)c(=O)n(CCN(C)C)c1c3cc4c(cc3ccc21)OCO4

inhibition [2]: 20%
Compound: COc1ccc2c(c1O)c(=O)n(CCN(C)C)c1c3cc4c(cc3ccc21)OCO4

inhibition [2]: 20%
Compound: CN(C)CCn1c(=O)c2cc3c(cc2c2ccc4cc5c(cc4c21)OCO5)OCO3

inhibition [2]: inactive | inhibition [3]: 0%
Compound: COc1ccc2c(c1OC)c(=O)n(CCN(C)C)c1c3cc4c(cc3ccc21)OCO4

inhibition [2]: 20%
Compound: COc1cc2c(cc1O)c(=O)n(CCN(C)C)c1c3cc4c(cc3ccc21)OCO4

inhibition [2]: 75% | inhibition [3]: 0%
Compound: COc1ccc2c(=O)n(CCN(C)C)c3c4cc5c(cc4ccc3c2c1)OCO5
GI50 (MCF7 [1]): 0.2 µM

inhibition [2]: 75% | inhibition [3]: 0%
Compound: CN(C)CCn1c(=O)c2cc(F)ccc2c2ccc3cc4c(cc3c21)OCO4
GI50 (A549): 7.87 µM

inhibition [2]: 20% | inhibition [3]: 0%
Compound: COc1cc2c(=O)n(CCN(C)C)c3c4cc5c(cc4ccc3c2cc1O)OCO5
GI50 (MCF7 [1]): > 100 µM | GI50 (A549): > 100 µM

inhibition [2]: inactive | inhibition [3]: 0%
Compound: COc1ccc2c(=O)n(CCN(C)C)c3c4cc5c(cc4ccc3c2c1O)OCO5
GI50 (MCF7 [1]): > 100 µM

inhibition [2]: 50% | inhibition [3]: 0%
Compound: CN(C)CCn1c(=O)c2ccc(F)cc2c2ccc3cc4c(cc3c21)OCO4

inhibition [2]: inactive | inhibition [3]: 0%
Compound: CN(C)CCn1c(=O)c2cc(Br)ccc2c2ccc3cc4c(cc3c21)OCO4

inhibition [2]: < 20%
Compound: COc1cc2ccc3c4cc5c(cc4c(=O)n(CCN(C)C)c3c2cc1OC)OCO5

inhibition [2]: 75% | inhibition [3]: 0%
Compound: CN(C)CCn1c(=O)c2ccc(Cl)cc2c2ccc3cc4c(cc3c21)OCO4

inhibition [2]: inactive | inhibition [3]: 0%
Compound: COc1ccc2c(=O)n(CCN(C)C)c3c4cc5c(cc4ccc3c2c1OC)OCO5

inhibition [2]: 20% | inhibition [3]: 0%
Compound: COc1cccc2c1c(=O)n(CCN(C)C)c1c3cc4c(cc3ccc21)OCO4

inhibition [2]: 20% | inhibition [3]: 0%
Compound: COc1cc2ccc3c4ccc5c(c4c(=O)n(CCN(C)C)c3c2cc1OC)OCO5

inhibition [2]: 20% | inhibition [3]: 0%
Compound: CN(C)CCn1c(=O)c2cc(O)c(O)cc2c2ccc3cc4c(cc3c21)OCO4
GI50 (DU-145): > 100 µM

inhibition [2]: Active | inhibition [3]: 0%
Compound: COc1ccc2c(c1)c(=O)n(CCN(C)C)c1c3cc4c(cc3ccc21)OCO4

inhibition [2]: 20% | inhibition [3]: 0%
Compound: COc1cc2c(=O)n(CCN(C)C)c3c4cc5c(cc4ccc3c2cc1OC(C)C)OCO5
GI50 (HCT-116): 0.9 µM

inhibition [2]: 75% | inhibition [3]: 0%
Compound: CN(C)CCn1c(=O)c2cc(F)c(F)cc2c2ccc3cc4c(cc3c21)OCO4

The next lines start with the compound.

Compound: COc1cc2ccc3c4c(OC)c(OC)ccc4c(=O)n(CCN(C)C)c3c2cc1OC
GI50 (MCF7 [1]): > 100 µM | inhibition [2]: inactive | inhibition [3]: 0% | GI50 (DU-145): > 100 µM | GI50 (HCT-116): > 100 µM

Compound: COc1ccc2ccc3c4ccccc4c(=O)n(CCN(C)C)c3c2c1
inhibition [2]: 20% | inhibition [3]: 0%

Compound: CC[C@@]1(O)C(=O)OCc2c1cc1n(c2=O)Cc2cc3ccccc3nc2-1 [CAMPTOTHECIN]
GI50 (MCF7 [1]): 0.35 µM | GI50 (A549): 0.31 µM | GI50 (MCF7 [4]): 3.21 µM | GI50 (HCT-116): 0.05 µM

Compound: COc1cc2c(ccc3c4cc(OC)c(OC)cc4c(=O)n(CCN(C)C)c23)cc1O
inhibition [2]: 20%

Compound: COc1ccc2c(=O)n(CCN(C)C)c3c4ccccc4ccc3c2c1OC
inhibition [2]: inactive | inhibition [3]: 0%

Compound: CN(C)CCn1c(=O)c2ccc(C(F)(F)F)cc2c2ccc3cc4c(cc3c21)OCO4
inhibition [2]: 50% | inhibition [3]: 0% | GI50 (DU-145): 1 µM

Compound: CN(C)CCn1c(=O)c2c3c(ccc2c2ccc4ccccc4c21)OCO3
inhibition [2]: 20%

Compound: CN(C)CCn1c(=O)c2cc([N+](=O)[O-])ccc2c2ccc3cc4c(cc3c21)OCO4
inhibition [2]: 75% | inhibition [3]: 0%

Compound: CN(C)CCn1c(=O)c2ccccc2c2ccc3cc4c(cc3c21)OCO4
inhibition [2]: 20% | inhibition [3]: 0%

Compound: COc1cc2c(=O)n(CCN(C)C)c3c4ccccc4ccc3c2cc1OC
inhibition [2]: 25%

Compound: COc1ccc2c(c1)c(=O)n(CCN(C)C)c1c3ccccc3ccc21
inhibition [2]: 20%

Compound: COc1cc2ccc3c4ccccc4c(=O)n(CCN(C)C)c3c2cc1OC
inhibition [2]: 20%

Compound: COc1cc2c(=O)n(CCN(C)C)c3c4cc(O)c(O)cc4ccc3c2cc1OC
inhibition [2]: 50% | inhibition [3]: 0%

Compound: CN(C)CCn1c(=O)c2cc3c(cc2c2ccc4ccccc4c21)OCO3
inhibition [2]: 25%

Compound: COc1cccc2c1ccc1c3ccccc3c(=O)n(CCN(C)C)c21
inhibition [2]: 20% | inhibition [3]: 0%

Compound: COc1cc2c3ccccc3c(=O)n(CCN(C)C)c2c2ccccc12
inhibition [2]: < 20%

Compound: COc1cccc2c1c(=O)n(CCN(C)C)c1c3ccccc3ccc21
inhibition [2]: inactive

Compound: COc1ccc2c(ccc3c4ccccc4c(=O)n(CCN(C)C)c23)c1
inhibition [2]: 20% | inhibition [3]: 0%

Compound: COc1cc2ccc3c4cc(OC)c(OC)cc4c(=O)n(CCN(C)C)c3c2cc1O
inhibition [2]: < 20% | inhibition [3]: 0%

Compound: CN(C)CCn1c(=O)c2c3c(ccc2c2ccc4cc5c(cc4c21)OCO5)OCO3
inhibition [2]: 20%

Compound: COc1ccc2c(=O)n(CCN(C)C)c3c4ccccc4ccc3c2c1
inhibition [2]: 20%

Compound: CN(C)CCn1c(=O)c2ccccc2c2ccc3ccccc3c21
inhibition [2]: 20% | inhibition [3]: 0%

Compound: CN(C)CCn1c(=O)c2cc(F)c(F)cc2c2ccc3ccccc3c21
inhibition [2]: 50% | inhibition [3]: 0%

Compound: COc1cccc2c(=O)n(CCN(C)C)c3c4ccccc4ccc3c12
inhibition [2]: inactive | inhibition [3]: 0%

Compound: COc1ccc2c(c1OC)c(=O)n(CCN(C)C)c1c3ccccc3ccc21
inhibition [2]: inactive | inhibition [3]: 0%

Compound: COc1cc2c(=O)n(CCN(C)C)c3c4cc5c(cc4ccc3c2cc1OC)OCO5
GI50 (MCF7 [1]): 0.2 µM | RatioGI50 [5]: 19.9 | GI50 (A549): 0.32 µM | GI50 (MCF7 [4]): 7.42 µM | GI50 (DU-145): 0.078 µM | GI50 (HCT-116): 0.14 µM

Compound: COc1cccc2ccc3c4ccccc4c(=O)n(CCN(C)C)c3c12
inhibition [2]: inactive | inhibition [3]: 0%

Compound: COc1cc2ccc3c4cc(OC)c(OC)cc4c(=O)n(CCN(C)C)c3c2cc1OC
inhibition [2]: < 20%

Compound: CN(C)CCn1c(=O)c2ccccc2c2ccc3cc(Br)ccc3c21
inhibition [2]: 20% | inhibition [3]: 0%

Compound: CN(C)CCn1c(=O)c2cc(O)ccc2c2ccc3ccccc3c21
inhibition [2]: 20% | inhibition [3]: 0%

Compound: COc1cc2ccccc2c2c1c1ccccc1c(=O)n2CCN(C)C
inhibition [2]: inactive | inhibition [3]: 0%

Compound: COc1cc2ccc3c4ccc(OC)c(OC)c4c(=O)n(CCN(C)C)c3c2cc1OC
inhibition [2]: inactive | inhibition [3]: 0% | GI50 (HCT-116): > 100 µM

Reference: ChEMBL document CHEMBL5038587, “Synthesis of Methoxy-, Methylenedioxy-, Hydroxy-, and Halo-Substituted Benzophenanthridinone Derivatives as DNA Topoisomerase IB (TOP1) and Tyrosyl-DNA Phosphodiesterase 1 (TDP1) Inhibitors and Their Biological Activity for Drug-Resistant Cancer” (J Med Chem, 2021)
